{
  "source": "ChEMBL document CHEMBL4138271",
  "about": "“Crystal Structures and Human Leukemia Cell Apoptosis Inducible Activities of Parthenolide Analogues Isolated from Piptocoma rufescens” (J Nat Prod, 2018)",
  "key": {"MOLM-13 [1]": {"test_system": "MOLM-13", "assay": "Induction of apoptosis in human MOLM13 cells assessed as late apoptotic cells at 0.26 uM after 24 hrs by Annexin-V FITC/7-AAD staining based flow cytometric method (reference value: 1.43%)", "type": "functional"}, "MOLM-13 [2]": {"test_system": "MOLM-13", "assay": "Synergistic antileukemic activity against human MOLM13 cells assessed as concentration required for <= 75% cell survival after 72 hrs in presence of midostaurin by CellTiter 96 AQueous One solution cell proliferation assay", "type": "functional"}, "EOL1 [3]": {"test_system": "EOL1", "assay": "Induction of apoptosis in human EOL-1 cells assessed as necrotic cells at 0.59 uM after 24 hrs by Annexin-V FITC/7-AAD staining based flow cytometric method (reference value: 0.032%)", "type": "functional"}, "[4]": {"target": "Transcription factor p65 (Homo sapiens) (UniProt Q04206)", "sequence (Q04206 whole entry)": "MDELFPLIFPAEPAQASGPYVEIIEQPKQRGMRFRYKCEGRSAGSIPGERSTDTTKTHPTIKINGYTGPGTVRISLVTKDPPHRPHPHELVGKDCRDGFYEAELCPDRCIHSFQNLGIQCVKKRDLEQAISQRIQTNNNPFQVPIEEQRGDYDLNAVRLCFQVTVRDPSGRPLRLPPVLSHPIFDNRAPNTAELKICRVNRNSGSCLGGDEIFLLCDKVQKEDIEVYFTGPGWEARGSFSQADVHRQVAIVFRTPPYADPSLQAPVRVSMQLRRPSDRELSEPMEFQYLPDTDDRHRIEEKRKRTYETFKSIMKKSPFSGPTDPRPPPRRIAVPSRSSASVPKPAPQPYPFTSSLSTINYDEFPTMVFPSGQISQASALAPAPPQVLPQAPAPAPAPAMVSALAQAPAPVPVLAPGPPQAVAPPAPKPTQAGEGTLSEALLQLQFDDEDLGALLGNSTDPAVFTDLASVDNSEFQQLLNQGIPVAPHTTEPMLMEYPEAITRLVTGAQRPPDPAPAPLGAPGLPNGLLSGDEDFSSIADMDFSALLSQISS", "assay": "Inhibition of NFkappaB p65 in human EOL-1 cells at 10 uM after 72 hrs by immunoblotting method", "type": "cell-based", "method_in_brief": "(§1)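 MOLM-13 or EOL-1 cells treated 72 h at 10 μM. Cells washed in ice-cold PBS and lysed in hypertonic NP-40 buffer (10 mM HEPES pH 7.5, 0.5 M NaCl) with protease/phosphatase inhibitors. Protein measured by BCA; SDS-PAGE onto PVDF. Probed 12 h with rabbit monoclonal NF-κB-p65 antibody, goat β-actin as loading control, then chemiluminescence. Blots representative of three independent experiments.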"}, "MOLM-13 [5]": {"test_system": "MOLM-13", "assay": "Induction of apoptosis in human MOLM13 cells assessed as necrotic cells at 1.8 uM after 24 hrs by Annexin-V FITC/7-AAD staining based flow cytometric method (reference value: 0%)", "type": "functional"}, "EOL1 [6]": {"test_system": "EOL1", "assay": "Induction of apoptosis in human EOL-1 cells assessed as early apoptotic cells at 0.59 uM after 24 hrs by Annexin-V FITC/7-AAD staining based flow cytometric method (reference value: 1.94%)", "type": "functional"}, "EOL1 [7]": {"test_system": "EOL1", "assay": "Cytotoxicity against human EOL-1 cells after 72 hrs by MTS assay", "type": "functional, cell-based", "settings": "EOL1, 72 h"}, "EOL1 [8]": {"test_system": "EOL1", "assay": "Induction of apoptosis in human EOL-1 cells assessed as late apoptotic cells at 0.59 uM after 24 hrs by Annexin-V FITC/7-AAD staining based flow cytometric method (reference value: 0.535%)", "type": "functional"}, "EOL1 [9]": {"test_system": "EOL1", "assay": "Induction of apoptosis in human EOL-1 cells assessed as early apoptotic cells at 0.26 uM after 24 hrs by Annexin-V FITC/7-AAD staining based flow cytometric method (reference value: 1.94%)", "type": "functional"}, "EOL1 [10]": {"test_system": "EOL1", "assay": "Induction of apoptosis in human EOL-1 cells assessed as necrotic cells at 1.8 uM after 24 hrs by Annexin-V FITC/7-AAD staining based flow cytometric method (reference value: 0.032%)", "type": "functional"}, "EOL1 [11]": {"test_system": "EOL1", "assay": "Induction of apoptosis in human EOL-1 cells assessed as late apoptotic cells at 1.8 uM after 24 hrs by Annexin-V FITC/7-AAD staining based flow cytometric method (reference value: 0.535%)", "type": "functional"}, "EOL1 [12]": {"test_system": "EOL1", "assay": "Induction of apoptosis in human EOL-1 cells assessed as live cells at 0.26 uM after 24 hrs by Annexin-V FITC/7-AAD staining based flow cytometric method (reference value: 97.5%)", "type": "functional"}, "MOLM-13 [13]": {"test_system": "MOLM-13", "assay": "Induction of apoptosis in human MOLM13 cells assessed as necrotic cells at 0.26 uM after 24 hrs by Annexin-V FITC/7-AAD staining based flow cytometric method (reference value: 0%)", "type": "functional"}, "EOL1 [14]": {"test_system": "EOL1", "assay": "Induction of apoptosis in human EOL-1 cells assessed as late apoptotic cells at 0.26 uM after 24 hrs by Annexin-V FITC/7-AAD staining based flow cytometric method (reference value: 0.535%)", "type": "functional"}, "EOL1 [15]": {"test_system": "EOL1", "assay": "Induction of apoptosis in human EOL-1 cells assessed as live cells at 0.59 uM after 24 hrs by Annexin-V FITC/7-AAD staining based flow cytometric method (reference value: 97.5%)", "type": "functional"}, "EOL1 [16]": {"test_system": "EOL1", "assay": "Induction of apoptosis in human EOL-1 cells assessed as caspase-3 activation at 10 uM after 72 hrs by immunoblotting analysis", "type": "functional, cell-based", "method_in_brief": "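EOL-1 cells (RPMI 1640, 10% FBS, 37 °C, 5% CO2) exposed 72 h; compounds at 10 μM, PKC412 at 10 nM. Harvested, PBS-washed, lysed in hypertonic NP-40 buffer with protease/phosphatase inhibitors; SDS-PAGE, PVDF transfer, rabbit monoclonal cleaved caspase-3 (Asp175) antibody 12 h, secondary 1 h, chemiluminescent detection; β-actin loading control. Representative blots of three independent experiments.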"}, "MOLM-13 [17]": {"test_system": "MOLM-13", "assay": "Induction of apoptosis in human MOLM13 cells assessed as late apoptotic cells at 0.59 uM after 24 hrs by Annexin-V FITC/7-AAD staining based flow cytometric method (reference value: 1.43%)", "type": "functional"}, "MOLM-13 [18]": {"test_system": "MOLM-13", "assay": "Induction of apoptosis in human MOLM13 cells assessed as live cells at 0.26 uM after 24 hrs by Annexin-V FITC/7-AAD staining based flow cytometric method (reference value: 86.8%)", "type": "functional"}, "EOL1 [19]": {"test_system": "EOL1", "assay": "Induction of apoptosis in human EOL-1 cells assessed as live cells at 1.8 uM after 24 hrs by Annexin-V FITC/7-AAD staining based flow cytometric method (reference value: 97.5%)", "type": "functional"}, "MOLM-13 [20]": {"test_system": "MOLM-13", "assay": "Induction of apoptosis in human MOLM13 cells assessed as caspase-3 activation at 10 uM after 72 hrs by immunoblotting analysis", "type": "functional, cell-based", "method_in_brief": "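MOLM-13 cells treated 72 h with test compounds at 10 μM or PKC412 at 10 nM. Cells washed in ice-cold PBS, lysed at 10^8 cells/mL in NP-40 hypertonic buffer (pH 7.5) with protease/phosphatase inhibitors, then run on SDS-PAGE and PVDF. Blots probed 12 h with rabbit monoclonal cleaved caspase-3 (Asp175), β-actin as loading control. Representative of three independent experiments.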"}, "MOLM-13 [21]": {"test_system": "MOLM-13", "assay": "Induction of apoptosis in human MOLM13 cells assessed as live cells at 0.59 uM after 24 hrs by Annexin-V FITC/7-AAD staining based flow cytometric method (reference value: 86.8%)", "type": "functional"}, "[22]": {"target": "Transcription factor p65 (Homo sapiens) (UniProt Q04206)", "assay": "Inhibition of NFkappaB p65 in human MOLM13 cells at 10 uM after 72 hrs by immunoblotting method", "type": "cell-based", "method_in_brief": "as §1"}, "MOLM-13 [23]": {"test_system": "MOLM-13", "assay": "Induction of apoptosis in human MOLM13 cells assessed as necrotic cells at 0.59 uM after 24 hrs by Annexin-V FITC/7-AAD staining based flow cytometric method (reference value: 0%)", "type": "functional"}, "MOLM-13 [24]": {"test_system": "MOLM-13", "assay": "Induction of apoptosis in human MOLM13 cells assessed as early apoptotic cells at 0.26 uM after 24 hrs by Annexin-V FITC/7-AAD staining based flow cytometric method (reference value: 11.8%)", "type": "functional"}, "HT-29": {"test_system": "HT-29", "assay": "Cytotoxicity against human HT-29 cells after 72 hrs by MTS assay", "type": "functional, cell-based", "settings": "HT-29, 72 h"}, "EOL1 [25]": {"test_system": "EOL1", "assay": "Synergistic antileukemic activity against human EOL-1 cells assessed as concentration required for <= 75% cell survival after 72 hrs in presence of midostaurin by CellTiter 96 AQueous One solution cell proliferation assay", "type": "functional"}, "MOLM-13 [26]": {"test_system": "MOLM-13", "assay": "Induction of apoptosis in human MOLM13 cells assessed as early apoptotic cells at 0.59 uM after 24 hrs by Annexin-V FITC/7-AAD staining based flow cytometric method (reference value: 11.8%)", "type": "functional"}, "MOLM-13 [27]": {"test_system": "MOLM-13", "assay": "Induction of apoptosis in human MOLM13 cells assessed as live cells at 1.8 uM after 24 hrs by Annexin-V FITC/7-AAD staining based flow cytometric method (reference value: 86.8%)", "type": "functional"}, "MOLM-13 [28]": {"test_system": "MOLM-13", "assay": "Cytotoxicity against human MOLM13 cells after 72 hrs by MTS assay", "type": "functional, cell-based", "settings": "MOLM-13, 72 h"}, "MOLM-13 [29]": {"test_system": "MOLM-13", "assay": "Induction of apoptosis in human MOLM13 cells assessed as late apoptotic cells at 1.8 uM after 24 hrs by Annexin-V FITC/7-AAD staining based flow cytometric method (reference value: 1.43%)", "type": "functional"}, "EOL1 [30]": {"test_system": "EOL1", "assay": "Induction of apoptosis in human EOL-1 cells assessed as early apoptotic cells at 1.8 uM after 24 hrs by Annexin-V FITC/7-AAD staining based flow cytometric method (reference value: 1.94%)", "type": "functional"}, "MOLM-13 [31]": {"test_system": "MOLM-13", "assay": "Induction of apoptosis in human MOLM13 cells assessed as early apoptotic cells at 1.8 uM after 24 hrs by Annexin-V FITC/7-AAD staining based flow cytometric method (reference value: 11.8%)", "type": "functional"}, "EOL1 [32]": {"test_system": "EOL1", "assay": "Induction of apoptosis in human EOL-1 cells assessed as necrotic cells at 0.26 uM after 24 hrs by Annexin-V FITC/7-AAD staining based flow cytometric method (reference value: 0.032%)", "type": "functional"}},
  "note": "Activity calls are given as the source filed them. The rule behind the calls is not given here.",
  "data": [
    {"smiles": "C=C(C)C(=O)O[C@H]1C[C@@]2(C)OC(=CC2=O)/C(C)=C\\[C@H]2OC(=O)C(=C)[C@H]12", "values": [
      {"measurement": "Activity", "setting": "MOLM-13 [1]", "result": 0.097, "unit": "%"},
      {"measurement": "Activity", "setting": "MOLM-13 [2]", "result": 0.44, "unit": "µM"},
      {"measurement": "Activity", "setting": "EOL1 [3]", "result": 0.301, "unit": "%"},
      {"measurement": "inhibition", "setting": "[4]", "result": "Active"},
      {"measurement": "Activity", "setting": "MOLM-13 [5]", "result": 9.96, "unit": "%"},
      {"measurement": "Activity", "setting": "EOL1 [6]", "result": 2.66, "unit": "%"},
      {"measurement": "IC50", "setting": "EOL1 [7]", "result": 1, "unit": "µM"},
      {"measurement": "Activity", "setting": "EOL1 [8]", "result": 4.42, "unit": "%"},
      {"measurement": "Activity", "setting": "EOL1 [9]", "result": 1.9, "unit": "%"},
      {"measurement": "Activity", "setting": "EOL1 [10]", "result": 4.7, "unit": "%"},
      {"measurement": "Activity", "setting": "EOL1 [11]", "result": 69.1, "unit": "%"},
      {"measurement": "Activity", "setting": "EOL1 [12]", "result": 97.5, "unit": "%"},
      {"measurement": "Activity", "setting": "MOLM-13 [13]", "result": 0.08, "unit": "%"},
      {"measurement": "Activity", "setting": "EOL1 [14]", "result": 0.568, "unit": "%"},
      {"measurement": "Activity", "setting": "EOL1 [15]", "result": 92.6, "unit": "%"},
      {"measurement": "Activity", "setting": "EOL1 [16]", "result": "Active"},
      {"measurement": "Activity", "setting": "MOLM-13 [17]", "result": 2.42, "unit": "%"},
      {"measurement": "Activity", "setting": "MOLM-13 [18]", "result": 92.3, "unit": "%"},
      {"measurement": "Activity", "setting": "EOL1 [19]", "result": 25.9, "unit": "%"},
      {"measurement": "Activity", "setting": "MOLM-13 [20]", "result": "Active"},
      {"measurement": "Activity", "setting": "MOLM-13 [21]", "result": 86.5, "unit": "%"},
      {"measurement": "inhibition", "setting": "[22]", "result": "Active"},
      {"measurement": "Activity", "setting": "MOLM-13 [23]", "result": 0.214, "unit": "%"},
      {"measurement": "Activity", "setting": "MOLM-13 [24]", "result": 6.62, "unit": "%"},
      {"measurement": "IC50", "setting": "HT-29", "result": 0.26, "unit": "µM"},
      {"measurement": "Activity", "setting": "EOL1 [25]", "result": 0.59, "unit": "µM"},
      {"measurement": "Activity", "setting": "MOLM-13 [26]", "result": 10.9, "unit": "%"},
      {"measurement": "Activity", "setting": "MOLM-13 [27]", "result": 1.66, "unit": "%"},
      {"measurement": "IC50", "setting": "MOLM-13 [28]", "result": 1.1, "unit": "µM"},
      {"measurement": "Activity", "setting": "MOLM-13 [29]", "result": 87.1, "unit": "%"},
      {"measurement": "Activity", "setting": "EOL1 [30]", "result": 0.24, "unit": "%"},
      {"measurement": "Activity", "setting": "MOLM-13 [31]", "result": 1.25, "unit": "%"},
      {"measurement": "Activity", "setting": "EOL1 [32]", "result": 0.032, "unit": "%"}
    ]}
  ]
}
